Source: PubChem BioAssay AID504502 (Broad Institute, 2011)
The source made the active and inactive calls.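 The calls were made as follows: active = compounds whose fitted half-maximal growth inhibition concentration is at most ten times the top tested dose; inconclusive = flat curve with 30 to 70% inhibition, or poor fit; inactive = the rest.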

tested on: not listed separately; assay: antifungal growth reduction in resistant isolate – CaCi-2, fluconazole present, retest, powder, set 6, confirmation (AID 504502); conditions: C. albicans CaCi-2 + fluconazole, Alamar Blue growth, 48 h; at 12 µM (top of the series)
Summary of the method: (§1)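 Signal: Alamar Blue fluorescence at 1:200 final, excitation 544 nm, emission 590 nm | Test system: Fluconazole-resistant Candida albicans strain CaCi-2 | Quantity: Fungal inoculum at starting OD600 of 0.00015 | Probe or stimulus: Fluconazole 8 µg/mL | Buffer or medium: Defined RPMI medium with MOPS buffer | Times: 48 h growth at 37 °C, 2 h dye step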

Row | SMILES | activity change, negative = inhibition
1 | O=C(O)Cn1c2ccc(F)cc2c2nc3n(c(=O)c21)CCS3 | 0.059% (inactive)
2 | O=C(O)Cn1c2ccccc2c2nc3n(c(=O)c21)CCS3 | -8.34% (inactive)
3 | COC(=O)Cn1nc(C(C)(C)C)c2ccccc21 | 3% (inactive)
4 | COC(=O)Cn1nc(-c2cccnc2)c2ccccc21 | -23.4% (inactive)
5 | CCc1nn(CC(=O)OC)c2ccccc12 | 6.18% (inactive)
6 | COC(=O)n1nc(-c2ccccc2)c2ccccc21 | 10.4% (inactive)
7 | COC(=O)Cn1nc(-c2ccccc2)c2cccnc21 | -41.1% (inactive)
8 | CC1CCN(CCn2c3ccccc3c3nc4n(c(=O)c32)CCS4)CC1 | -9.05% (inactive)
9 | CC1(O)CN(C(=O)Cn2c3ccccc3c3nc4n(c(=O)c32)CCS4)C1 | -0.117% (inactive)
10 | COC(=O)Cn1nc(-c2cnco2)c2ccccc21 | -10.5% (inactive)
11 | COC(=O)Cn1nc(C2CC2)c2ccccc21 | 0.132% (inactive)

tested on: C. albicans CaCi-2 + fluconazole, Alamar Blue growth, 48 h; assay: as above; conditions: not given
Summary of the method: as §1

Row | SMILES | AC50
12 | O=C(Cn1c2ccc(F)cc2c2nc3n(c(=O)c21)CCS3)N1CC=CC1 | 276 nM
13 | O=C(Cn1c2ccccc2c2nc3n(c(=O)c21)CCS3)N1CCCC1 | 795 nM
14 | O=C(Cn1c2ccccc2c2nc3n(c(=O)c21)CCS3)N1CCCCC1 | 1250 nM
15 | COC(=O)Cn1nc(-c2cccc(C)c2)c2ccccc21 | 646 nM
16 | O=C(Cn1c2ccccc2c2nc3n(c(=O)c21)CCS3)N1CCC(F)(F)C1 | 3700 nM
17 | COC(=O)Cn1nc(-c2cccc(OC)c2)c2ccccc21 | 348 nM
18 | CN1CCN(C(=O)Cn2c3ccccc3c3nc4n(c(=O)c32)CCS4)CC1 | 4740 nM
19 | O=C(Cn1c2ccc(F)cc2c2nc3n(c(=O)c21)CCS3)N1CCC(F)(F)C1 | 717 nM
20 | O=C(Cn1c2ccccc2c2nc3n(c(=O)c21)CCS3)N1CCC(F)(F)CC1 | 1470 nM
21 | O=C(Cn1c2ccc(F)cc2c2nc3n(c(=O)c21)CCS3)N1CCCC1 | 298 nM
22 | COC(=O)Cn1nc(C2CCCCC2)c2ccccc21 | 1800 nM
23 | O=C(Cn1c2ccccc2c2nc3n(c(=O)c21)CCS3)N1CC=CC1 | 821 nM
24 | COC(=O)Cn1nc(-c2cccc(F)c2)c2ccccc21 | 1170 nM
25 | O=C(Cn1c2ccc(F)cc2c2nc3n(c(=O)c21)CCS3)N1CCC(F)(F)CC1 | 391 nM
26 | COC(=O)Cn1c2ccc(F)cc2c2nc3n(c(=O)c21)CCS3 | 2080 nM
